{"source": "paper PMC11393732", "about": "(RSC Medicinal Chemistry, 2024)", "key": {"[1]": {"tested_on": "Wnt target genes in HCP-1 cells", "experiment": "RT-qPCR of Wnt target gene expression in HCP-1", "assay_type": "cell-based, human", "outline": "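Cells in 6-well plates exposed to test compound for 16 h. Total RNA extracted; 1 μg reverse-transcribed with M-MuLV and random hexamers. SYBR Green qPCR for the named genes, quantified by 2ΔΔct against tubulin. Mean ± SD; unpaired two-tailed Student's t-test.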"}, "[2]": {"tested_on": "CCND1", "experiment": "IHC of HCP-1 xenograft tumors, CCND1", "assay_type": "in vivo, mice", "details": "HCP-1 xenograft tumor tissues", "outline": "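Tumours came from ALDHHigh HCP-1 xenografts in NSG mice given test compound IP (3, 10 or 35 mg kg−1) for 16 days. Paraffin sections were deparaffinised and rehydrated, then antigen-unmasked. Peroxidase blocked; sections blocked 1 h in 10% goat serum. Primary antibody overnight at 4 °C, biotinylated secondary 30 min at RT, avidin–biotin peroxidase detection, hematoxylin counterstain.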"}, "[3]": {"tested_on": "SW480 cells", "experiment": "Clonogenic assay SW480", "assay_type": "cell-based, human", "details": "SW480, 2 weeks", "outline": "(§1)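 Cells kept in DMEM with 10% FBS and 1% pen–strep, seeded at 500 cells/well and dosed with test compound once attached. Medium refreshed every 3 days for 2 weeks. Colonies stained with 0.5% crystal violet and photographed. ED50 obtained by image analysis.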"}, "[4]": {"target": "hERG potassium channel (Homo sapiens, UniProt Q12809)", "sequence (Q12809 whole entry)": "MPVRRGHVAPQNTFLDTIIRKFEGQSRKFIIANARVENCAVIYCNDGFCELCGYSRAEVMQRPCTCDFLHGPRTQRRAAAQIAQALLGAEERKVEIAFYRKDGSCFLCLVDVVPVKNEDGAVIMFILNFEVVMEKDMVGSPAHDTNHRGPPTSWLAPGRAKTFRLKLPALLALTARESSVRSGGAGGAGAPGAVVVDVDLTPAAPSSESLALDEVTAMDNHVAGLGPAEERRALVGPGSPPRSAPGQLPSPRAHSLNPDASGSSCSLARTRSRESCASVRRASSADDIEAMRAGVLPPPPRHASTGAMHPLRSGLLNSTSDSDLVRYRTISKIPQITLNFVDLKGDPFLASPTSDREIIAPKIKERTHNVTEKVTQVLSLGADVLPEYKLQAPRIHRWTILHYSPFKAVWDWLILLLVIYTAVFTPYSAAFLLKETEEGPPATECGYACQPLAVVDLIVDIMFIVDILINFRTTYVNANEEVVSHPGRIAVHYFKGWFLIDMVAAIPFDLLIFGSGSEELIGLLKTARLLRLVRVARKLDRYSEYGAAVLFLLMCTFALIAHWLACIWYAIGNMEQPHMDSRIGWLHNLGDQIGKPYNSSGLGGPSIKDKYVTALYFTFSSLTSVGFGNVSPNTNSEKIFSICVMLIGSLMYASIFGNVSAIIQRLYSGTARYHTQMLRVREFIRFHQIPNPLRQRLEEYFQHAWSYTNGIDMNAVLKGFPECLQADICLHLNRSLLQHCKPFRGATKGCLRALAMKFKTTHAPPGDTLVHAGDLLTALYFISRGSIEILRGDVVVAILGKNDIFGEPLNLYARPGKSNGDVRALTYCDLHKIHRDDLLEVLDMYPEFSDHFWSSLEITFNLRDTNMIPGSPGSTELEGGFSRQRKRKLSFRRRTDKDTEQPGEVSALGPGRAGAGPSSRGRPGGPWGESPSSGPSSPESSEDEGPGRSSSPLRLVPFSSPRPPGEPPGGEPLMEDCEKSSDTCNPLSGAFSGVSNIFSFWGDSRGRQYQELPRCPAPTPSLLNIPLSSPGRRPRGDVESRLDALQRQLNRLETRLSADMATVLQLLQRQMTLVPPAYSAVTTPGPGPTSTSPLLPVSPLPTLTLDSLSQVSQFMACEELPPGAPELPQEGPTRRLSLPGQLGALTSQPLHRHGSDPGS", "experiment": "hERG automated patch-clamp assay", "assay_type": "cell-based", "outline": "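hERG-expressing CHO-K1 cells were plated at least 24 h beforehand and recorded by whole-cell patch clamp at about RT with 0.1% Pluronic F-68. Holding −80 mV; 500 ms step to −40 mV for leak subtraction; 500 ms step to +40 mV, then 100 ms ramp to −80 mV for tail current, every 8 s. Block = mean tail amplitude over the last 15 s with test compound ÷ control.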"}, "[5]": {"tested_on": "KDM4 family proteins (KDM4A, KDM4B and KDM4C)", "experiment": "Western blot KDM4 family proteins in SW480 cells", "assay_type": "cell-based, human", "outline": "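Lysates from compound-treated SW480 cells normalised for total protein and resolved by SDS-PAGE. Semi-dry transfer to PVDF, 1 h block in 5% milk. Overnight incubation at 4 °C with anti-KDM4A, -KDM4B or -KDM4C antibody in 1% milk, secondary 1 h at RT, TBST washes, α-tubulin as loading control.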"}, "[6]": {"tested_on": "293T cells expressing a TCF-responsive luciferase reporter (293T-TCF-Luc)", "experiment": "Wnt luciferase reporter assay", "assay_type": "cell-based", "details": "Homo sapiens, HEK-293T, 16 h, read-out: IC50 (293T-TCF-Luc)", "outline": "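293T cells stably transduced with a lentiviral TCF/LEF–luciferase reporter and selected in puromycin ([…], 4 days). Seeded at 100 000 cells/well and dosed with test compound on attachment. Wnt signalling stimulated with 20 mM LiCl 4 h later. Lysates taken at 16 h; Bright-Glo luminescence normalised to total protein.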"}, "[7]": {"tested_on": "HCP-1 cells", "experiment": "Clonogenic assay HCP-1", "assay_type": "cell-based, human", "details": "HCP-1, 2 weeks", "outline": "as §1"}, "[8]": {"target": "KDM3B (Homo sapiens, UniProt Q7LBC6)", "sequence (Q7LBC6 whole entry)": "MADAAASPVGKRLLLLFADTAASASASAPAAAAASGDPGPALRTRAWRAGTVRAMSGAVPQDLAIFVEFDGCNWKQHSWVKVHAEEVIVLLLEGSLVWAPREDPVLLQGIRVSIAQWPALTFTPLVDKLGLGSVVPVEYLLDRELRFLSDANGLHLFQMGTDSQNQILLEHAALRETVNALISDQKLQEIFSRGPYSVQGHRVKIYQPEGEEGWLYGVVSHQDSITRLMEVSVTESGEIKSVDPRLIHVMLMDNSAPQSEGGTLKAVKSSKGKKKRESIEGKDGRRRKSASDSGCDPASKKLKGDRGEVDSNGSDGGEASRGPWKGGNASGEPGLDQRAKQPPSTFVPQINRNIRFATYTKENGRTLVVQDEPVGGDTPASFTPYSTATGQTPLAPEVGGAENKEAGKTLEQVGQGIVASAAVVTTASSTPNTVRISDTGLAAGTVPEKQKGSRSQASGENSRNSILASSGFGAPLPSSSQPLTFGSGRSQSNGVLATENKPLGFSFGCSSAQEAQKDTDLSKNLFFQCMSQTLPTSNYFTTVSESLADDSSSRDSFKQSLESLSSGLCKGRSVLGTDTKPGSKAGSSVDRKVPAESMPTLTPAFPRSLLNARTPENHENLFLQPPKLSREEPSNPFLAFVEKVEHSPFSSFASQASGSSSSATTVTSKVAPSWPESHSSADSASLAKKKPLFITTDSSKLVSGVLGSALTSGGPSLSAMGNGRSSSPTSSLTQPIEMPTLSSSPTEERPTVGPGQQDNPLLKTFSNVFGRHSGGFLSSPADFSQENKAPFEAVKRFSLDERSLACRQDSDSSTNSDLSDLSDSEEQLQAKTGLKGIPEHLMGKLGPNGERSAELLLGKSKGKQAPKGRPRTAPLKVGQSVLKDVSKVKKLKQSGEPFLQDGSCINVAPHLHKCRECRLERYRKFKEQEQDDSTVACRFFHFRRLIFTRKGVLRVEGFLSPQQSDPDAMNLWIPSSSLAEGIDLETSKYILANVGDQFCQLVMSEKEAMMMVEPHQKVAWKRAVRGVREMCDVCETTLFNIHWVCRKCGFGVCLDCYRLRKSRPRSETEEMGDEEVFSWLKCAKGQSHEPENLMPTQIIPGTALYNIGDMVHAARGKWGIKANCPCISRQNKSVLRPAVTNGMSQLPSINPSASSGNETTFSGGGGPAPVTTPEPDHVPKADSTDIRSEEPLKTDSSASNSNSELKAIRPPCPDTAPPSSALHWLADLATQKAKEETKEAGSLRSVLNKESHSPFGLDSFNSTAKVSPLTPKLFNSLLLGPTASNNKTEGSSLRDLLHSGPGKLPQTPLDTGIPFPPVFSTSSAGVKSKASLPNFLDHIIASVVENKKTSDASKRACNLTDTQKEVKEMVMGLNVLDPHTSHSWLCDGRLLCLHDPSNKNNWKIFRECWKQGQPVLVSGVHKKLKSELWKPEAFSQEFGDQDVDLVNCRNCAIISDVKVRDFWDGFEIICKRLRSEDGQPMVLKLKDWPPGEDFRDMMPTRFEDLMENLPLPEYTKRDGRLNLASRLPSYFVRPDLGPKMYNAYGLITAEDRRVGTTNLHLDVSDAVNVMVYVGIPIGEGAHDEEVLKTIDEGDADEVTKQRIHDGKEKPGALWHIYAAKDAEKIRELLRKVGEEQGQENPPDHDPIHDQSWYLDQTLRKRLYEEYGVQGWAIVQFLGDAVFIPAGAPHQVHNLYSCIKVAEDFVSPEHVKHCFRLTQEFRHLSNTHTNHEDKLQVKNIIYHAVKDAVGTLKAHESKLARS", "experiment": "Western blot KDM3B degradation in SW480 cells", "assay_type": "cell-based", "outline": "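SW480 cells exposed to test compound for 16 h, then total lysates protein-normalised and run on SDS-PAGE. Semi-dry transfer to PVDF, 1 h block in 5% milk. Primary antibody overnight at 4 °C in 1% milk, secondary 1 h at RT, TBST washes, α-tubulin as loading control. Rescue arms co-treated with MLN4924 (1 μM) or pomalidomide (100 μM). Test compound at 0.1 μM for the KDM3A blot and 1 μM for the KDM3B blot.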"}, "[9]": {"tested_on": "ALDH^High-HCP-1 CSC-derived tumors", "experiment": "In vivo tumor growth, ALDH^High-HCP-1 CSC xenograft", "design": "species or system mice", "outline": "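NSG mice in 5 groups of 5. FACS-sorted ALDHHigh HCP-1 cells (2500 in Matrigel) injected subcutaneously into both flanks. Test compound given IP at 3, 10 or 35 mg kg−1, or IOX1 at 10 mg kg−1, in PBS/Kolliphor EL vehicle; controls got vehicle; 16 days. Body weight taken every other day, tumour volume on days 9, 13–16, tumour weight at sacrifice.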"}}}
{"smiles": "O=C1CCC(N2C(=O)c3cccc(NCCOCCOCCOCCOCCNC(=O)c4ccc(O)c5ncccc45)c3C2=O)C(=O)N1", "note": "(centres unmarked) [Compound 4, N-(14-((2-(2,6-Dioxopiperidin-3-yl)-1,3-dioxoisoindolin-4-yl)amino)-3,6,9,12-tetraoxatetradecyl)-8-hydroxyquinoline-5-carboxamide]", "values": [{"measurement": "suppression of Wnt target gene expression (AXIN2, DKK1, CCND1)", "setting": "[1]; HCP-1, 50 μM, 16-hour treatment, in most cases", "value": "≥ 50", "unit": "%"}, {"measurement": "expression of colorectal CSC signature genes (ASCL2, RNF43, ZNRF3, LGR5)", "setting": "[1]; HCP-1, 16 hours", "value": "strongly inhibited"}, {"measurement": "CCND1 expression (IHC)", "setting": "[2]", "value": "downregulated"}, {"measurement": "colony formation", "setting": "[3]", "value": "potently inhibited the colony formation"}, {"measurement": "IC50", "setting": "[4]", "value": "> 30", "unit": "µM"}, {"measurement": "effect on KDM4 family proteins", "setting": "[5]", "value": "not dramatically affected"}, {"measurement": "IC50", "setting": "[6]", "value": 8.9, "unit": "µM"}, {"measurement": "colony formation", "setting": "[7]", "value": "potently inhibited the colony formation"}, {"measurement": "Dmax", "setting": "[8]; SW480, read-out: Dmax KDM3B", "value": 88.5, "unit": "%"}, {"measurement": "KDM3B degradation with MLN4924 co-treatment", "setting": "[8]; SW480, MLN4924 1 μM, compound 4 1 μM", "value": "could be restored by MLN4924"}, {"measurement": "KDM3B degradation with pomalidomide or IOX1 co-treatment", "setting": "[8]; SW480, pomalidomide 100 μM, compound 4 1 μM", "value": "could also be suppressed by either pomalidomide or IOX1"}, {"measurement": "KDM3B degradation (western blot)", "setting": "[8]; SW480 cells, 16 hours", "value": "degrades both KDM3A and KDM3B at nanomolar concentrations"}, {"measurement": "DC50", "setting": "[8]; read-out: DC50 KDMB, SW480 cells, 16 hours", "value": 0.173, "unit": "µM"}, {"measurement": "tumor volume and tumor weight vs IOX1 group", "setting": "[9]; 3 mg kg^−1 IP vs IOX1 10 mg kg^−1", "value": "no significant change"}, {"measurement": "CSC-derived tumor growth", "setting": "[9]; 3, 10, 35 mg kg^−1 IP, 16 days, vs vehicle", "value": "significantly inhibited"}, {"measurement": "tumor volume and tumor weight vs IOX1 group", "setting": "[9]; 10 and 35 mg kg^−1 IP vs IOX1 10 mg kg^−1", "value": "significantly decreased"}, {"measurement": "body weight of mice", "setting": "[9]; IP, 16 days", "value": "little impact on the body weight"}]}
